The source made the active and inactive calls. The calls are words filed in the database; no cut-off is given here. Starred links: 1 amine or outer side, 2 acyl side, 3 side chain; linkers in the order of their positions; H or OH if unused. Positions of bridges follow the written chain, without caps; N, C: chain ends. Non-standard residues stand in square brackets, D forms with d. Residues, ends and D or L forms follow the SMILES beside them. Chains are numbered I, II in the order given. Gly(N-piperonyl) = O=C(O)CNCc1ccc2c(c1)OCO2; N(4-MeOBn)Gly = COc1ccc(CNCC(=O)O)cc1; N(CH2CH2NHAc)Gly = CC(=O)NCCNCC(=O)O; X3 = CC(c1ccccc1)N(CC(=O)[*:2])[*:1]; N(4-MeBn)Gly = Cc1ccc(CNCC(=O)O)cc1; X9 = O=C(CN(CCOc1ccccc1)[*:1])[*:2]; NFurfurylGly = O=C(O)CNCc1ccco1

The subject of this experiment is HCC4017. Put plainly: Cytotoxicity against human HCC4017 cells assessed as reduction in cell viability at 20 uM after 24 hrs by MTS assay. It counts as functional, cell-based. In outline:
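HCC4017 cells (RPMI, 5% FBS) and HBEC-3KT normal lung cells (KSFM with recombinant human EGF and bovine pituitary extract) were plated at 10 000 cells/well in triplicate and left to adhere overnight. They were exposed to 1 or 20 μM compound for 24 h. MTS reagent was then added for 2 h and absorbance read at 490 nm. Viability is % of untreated control wells.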
A general note: Formazan colour is commonly taken as a measure of viable cells.
For `COc1ccc(CN(CC(=O)N(CC(=O)NC(CCCCN)C(=O)NC(CCCCN)C(=O)NC(CCSC)C(=O)NCCCCC(NC(=O)C(CCSC)NC(=O)C(CCCCN)NC(=O)C(CCCCN)NC(=O)CN(Cc2ccc(C)cc2)C(=O)CN(Cc2ccc(OC)cc2)C(=O)CN(C(=O)CN(Cc2ccc3c(c2)OCO3)C(=O)CNC(C)c2ccccc2)C(C)c2ccccc2)C(N)=O)Cc2ccc(C)cc2)C(=O)CN(C(=O)CN(Cc2ccc3c(c2)OCO3)C(=O)CNC(C)c2ccccc2)C(C)c2ccccc2)cc1` (stereo not given) (I: H-[X3][Gly(N-piperonyl)][X3][N(4-MeOBn)Gly][N(4-MeBn)Gly]KKMK-NH2 / II: H-[X3][Gly(N-piperonyl)][X3][N(4-MeOBn)Gly][N(4-MeBn)Gly]KKM; amide I:9-II:C; configuration not given here), the outcome was Active.

As to `COc1ccc(CN(CC(=O)N(CCNC(C)=O)CC(=O)NC(CCCCN)C(=O)NC(CCCCN)C(=O)NC(CCSC)C(=O)NCCCCC(NC(=O)C(CCSC)NC(=O)C(CCCCN)NC(=O)C(CCCCN)NC(=O)CN(CCNC(C)=O)C(=O)CN(Cc2ccc(OC)cc2)C(=O)CN(C(=O)CN(Cc2ccc3c(c2)OCO3)C(=O)CNC(C)c2ccccc2)C(C)c2ccccc2)C(N)=O)C(=O)CN(C(=O)CN(Cc2ccc3c(c2)OCO3)C(=O)CNC(C)c2ccccc2)C(C)c2ccccc2)cc1` (stereo not given) (I: H-[X3][Gly(N-piperonyl)][X3][N(4-MeOBn)Gly][N(CH2CH2NHAc)Gly]KKMK-NH2 / II: H-[X3][Gly(N-piperonyl)][X3][N(4-MeOBn)Gly][N(CH2CH2NHAc)Gly]KKM; amide I:9-II:C; configuration not given here), the result was Active. Then `COc1ccc(CN(CC(=O)N(CC(=O)NC(CCCCN)C(=O)NC(CCCCN)C(=O)NC(CCSC)C(=O)NCCCCC(NC(=O)C(CCSC)NC(=O)C(CCCCN)NC(=O)C(CCCCN)NC(=O)CN(Cc2ccco2)C(=O)CN(Cc2ccc(OC)cc2)C(=O)CN(C(=O)CN(Cc2ccc3c(c2)OCO3)C(=O)CNC(C)c2ccccc2)C(C)c2ccccc2)C(N)=O)Cc2ccco2)C(=O)CN(C(=O)CN(Cc2ccc3c(c2)OCO3)C(=O)CNC(C)c2ccccc2)C(C)c2ccccc2)cc1` (stereo not given) (I: H-[X3][Gly(N-piperonyl)][X3][N(4-MeOBn)Gly][NFurfurylGly]KKMK-NH2 / II: H-[X3][Gly(N-piperonyl)][X3][N(4-MeOBn)Gly][NFurfurylGly]KKM; amide I:9-II:C; configuration not given here), with “Active”; and `COc1ccc(CN(CC(=O)NC(C(=O)NC(CCCCN)C(=O)NC(CCCCN)C(=O)NC(CCSC)C(=O)NCCCCC(NC(=O)C(CCSC)NC(=O)C(CCCCN)NC(=O)C(CCCCN)NC(=O)C(NC(=O)CN(Cc2ccc(OC)cc2)C(=O)CN(C(=O)CN(Cc2ccc3c(c2)OCO3)C(=O)CNC(C)c2ccccc2)C(C)c2ccccc2)C(C)C)C(N)=O)C(C)C)C(=O)CN(C(=O)CN(Cc2ccc3c(c2)OCO3)C(=O)CNC(C)c2ccccc2)C(C)c2ccccc2)cc1` (stereo not given) (I: H-[X3][Gly(N-piperonyl)][X3][N(4-MeOBn)Gly]VKKMK-NH2 / II: H-[X3][Gly(N-piperonyl)][X3][N(4-MeOBn)Gly]VKKM; amide I:9-II:C; configuration not given here), with “Active”. `COc1ccc(CN(CC(=O)N(CCOc2ccccc2)CC(=O)NC(CCCCN)C(=O)NC(CCCCN)C(=O)NC(CCSC)C(=O)NCCCCC(NC(=O)C(CCSC)NC(=O)C(CCCCN)NC(=O)C(CCCCN)NC(=O)CN(CCOc2ccccc2)C(=O)CN(Cc2ccc(OC)cc2)C(=O)CN(C(=O)CN(Cc2ccc3c(c2)OCO3)C(=O)CNC(C)c2ccccc2)C(C)c2ccccc2)C(N)=O)C(=O)CN(C(=O)CN(Cc2ccc3c(c2)OCO3)C(=O)CNC(C)c2ccccc2)C(C)c2ccccc2)cc1` (stereo not given) (I: H-[X3][Gly(N-piperonyl)][X3][N(4-MeOBn)Gly][X9]KKMK-NH2 / II: H-[X3][Gly(N-piperonyl)][X3][N(4-MeOBn)Gly][X9]KKM; amide I:9-II:C; configuration not given here): the outcome was Active.

These data come from ChEMBL document CHEMBL4257452, “A mini-library system to investigate non-essential residues of lipid-phosphatidylserine (PS) binding peptide-peptoid hybrid PPS1” (Medchemcomm, 2017).
